From PubChem BioAssay
hERG rescue – hERG (human) protection from proarrhythmic block. activation (rescue from dofetilide block), less the hit threshold, % at 10 µM. CHO-hERG, FluxOR thallium flux, dofetilide IC70 present. Q12809. 310,000 compounds, 0.51% hits;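 active means activation above the mean of controls blocked by dofetilide plus 5 SD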;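 further: thallium influx through hERG after potassium depolarization seen as dye fluorescence rise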
KCNQ1 inh – human KCNQ1 channel inhibition; 310,000 compounds, 1.3% hits; P51787; B-score at 10 µM; CHO-K1 KCNQ1, FluxOR thallium flux fluorescence; active compounds read high;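 active means compounds whose thallium flux B-score, printed positive for inhibition, exceeds three library SD while starting fluorescence stays within three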;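 further: channel opened by potassium depolarization with thallium stimulus after 20 min compound exposure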
KCNQ1 pot – human KCNQ1 channel potentiation or activation; AID 2648; B-score at 10 µM; 310,000 compounds, 0.35% hits; CHO-K1 KCNQ1, thallium flux FluxOR fluorescence; active compounds read high; P51787;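 active means fluorescence ratio B-score, a plate-corrected score, at least three library SD, with initial intensity B-score within 5 SD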
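Assay system: stable KCNQ1 CHO-K1 line; medium: assay buffer, equal DMSO in all wells; timing: 90 min dye loading and 20 min compound exposure, both at room temperature; technique: kinetic FluxOR thallium fluorescence, 10-s 1-Hz baseline, 110-s post-stimulus read; read-out basis: B score of baseline-normalized fluorescence ratio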
KCNK9 block – human KCNK9 channel inhibition. Q9NPC2. B-score at 10 µM. 310,000 compounds, 1.2% hits. HEK293 KCNK9, FluxOR thallium flux fluorescence; active compounds read low;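 active means ratio B-score over 3 SD below the library mean, with starting fluorescence within 5 SD of its mean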;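 further: negative B-score means less thallium flux so channel inhibition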
KCNK3 inh – human KCNK3 channel inhibition, primary screen | 340,000 compounds, 0.84% hits | B-score at 10 µM | CHO-KCNK3 thallium flux, FluxOR fluorescence; active compounds read low;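 active means B-score under library mean minus 4 SD, starting fluorescence ratio at most library mean plus 5 SD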;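 further: more negative B-score means stronger inhibition of thallium flux through KCNK3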
Kir21 block – Kir2.1 (mouse) channel inhibition; P35561; HEK293-Kir2.1, FluxOR thallium flux fluorescence; active compounds read low; B-score at 10 µM; 310,000 compounds, 0.85% hits;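 active means fluorescence ratio B-score at or below minus 3 SD of library scores, with starting-brightness B-score within 2 SD, cut at about -4.2 in these data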;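 further: channel flux triggered by added potassium and thallium sulfate stimulus; B-score of peak minus minimum fluorescence over baseline after thallium stimulus; more negative B-score means stronger Kir2.1 block with less thallium influx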
KCNK9 block conf – human KCNK9 inhibitor confirmation; 4,900 compounds, 43% hits; AID 492992; shares compounds with KCNK9 block; HEK293 KCNK9 cells, FluxOR thallium flux fluorescence; inhibition, % at 10 µM;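 active means thallium signal inhibited by more than 5 SD of the compound-free buffer control wells, on both duplicate plates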;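 further: 0% = assay buffer control wells without compound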
Kir2-1 spec – mouse Kir2.1 off-target activity of KCNK9 modulators; shares compounds with KCNK9 block; Kir2.1 cells, FluxOR thallium flux fluorescence; inhibition, % at 10 µM; 4,900 compounds, 4% hits; AID 492993;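 active means thallium signal drop more than 5 SD beyond the mean of the no-compound control wells, seen in both duplicate plates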;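 further: signal is fluorescence rise after thallium addition divided by baseline fluorescence; plate controls were assay buffer only for no effect and full block by chlorpromazine control for full effect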
HEK293 Tl ctr – second counter-screen for KCNK9 modulators: effect in non-induced cells; shares compounds with KCNK9 block; non-induced KCNK9-HEK293, FluxOR thallium flux; inhibition, % at 10 µM; 4,900 compounds, 40% hits; AID 492997;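 active means thallium signal drop beyond 5 SD of the untreated control mean, on both duplicate plates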;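 further: plate controls were buffer only IC0 wells for no effect and SID17386958 at its maximal inhibitory level for full effect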
Starred values were filed as active, the others as inactive; i = inactive; x = no result given. Hits are enriched below; roughly 3.8% of the tested compounds scored in any of these assays.

SMILES	hERG rescue	KCNQ1 inh	KCNQ1 pot	KCNK9 block	KCNK3 inh	Kir21 block	KCNK9 block conf	Kir2-1 spec	HEK293 Tl ctr
O=C(Nc1nc(-c2cc(Cl)sc2Cl)cs1)c1ccccc1	-7	i	i	-9.5*	i	0.93	34%*	i	i
Cn1cc(/C=N/n2cnc3scc(-c4ccccc4)c3c2=O)c2ccccc21	-10	i	i	i	i	-2.5	i	i	i
Cc1ccc(NC(=O)c2ccc3c(c2)C(=O)N(c2ccccc2C)C3=O)nc1	x	x	x	x	i	x	x	x	x
O=C(Nc1nc(-c2cccs2)c(-c2ccccc2)s1)c1ccco1	-16	i	i	-9*	i	0.11	62%*	i	26%*
Cc1ccc(CN(C)C(=O)c2cccc(S(=O)(=O)N3CCN(Cc4ccccc4)CC3)c2)o1	-13	i	i	i	i	-0.79	i	i	28%*
c1ccc(C2Nc3ccccc3C3OCCCC23)cc1 (centres undefined)	-5	i	i	i	i	-3.7	i	i	i
COc1ccc(CN2CCN(C(c3ccc(F)cc3)c3ccc(F)cc3)CC2)c(OC)c1OC	-27	i	i	i	i	-0.16	i	i	i
CCOC(=O)N1CCc2c(sc3c2c(=O)n(Cc2ccccc2)c(=O)n3Cc2ccccc2F)C1	-10	i	i	i	i	0.24	i	i	i
C=CCN1CN=C(NS(=O)(=O)c2ccc(NC(C)=O)cc2)NC1	-7	i	i	-10*	i	-0.05	i	i	i
CCOc1ccc(S(=O)(=O)NCCN2CCOCC2)c2ccccc12	-4	i	i	i	i	-1.7	x	x	x
CC1=CC(C)(C)N(C(=O)c2ccccc2)c2ccc(C)cc21	-11	i	i	i	i	0.72	x	x	x
Cc1ccc(F)c(NC(=O)/C(C#N)=C(\O)c2ccc(C(C)(C)C)cc2)c1	-11	7*	i	i	i	0.8	i	i	i
C=CC(=O)NCCCc1cc(C(C)(C)C)c(O)c(C(C)(C)C)c1	-13	i	i	i	i	-2	i	i	i
Cc1nc2ccc(NC(=O)c3ccc(Cl)c([N+](=O)[O-])c3)cc2s1	-2	i	i	i	i	-0.18	x	x	x
NS(=O)(=O)c1ccc(Nc2nc3ccccc3nc2NS(=O)(=O)c2cccc([N+](=O)[O-])c2)cc1	-4	i	i	i	i	0.98	x	x	x
Cc1ccc(Cn2cc(SCC(=O)Nc3nccs3)c3ccccc32)cc1	-1	i	i	i	i	0.93	i	i	i
COc1ccc(C(=O)C2CCCN(C/C=C/c3ccccc3OC)C2)c(OC)c1 (centres undefined)	-20	i	i	i	i	-2.7	i	i	i
CSc1ccc2c(c1)C(N1CCN(C)CC1)Cc1ccc(F)cc1S2 (centres undefined)	-34	i	i	i	i	-3.1	x	x	x
CCOC(=O)C(C#N)(Cc1cc(OC)cc(OC)c1)Cc1cc(OC)cc(OC)c1	-6	i	i	-14*	i	1.9	56%*	i	46%*
O=S(=O)(Nc1nc(-c2sccc2Cl)cs1)c1cc(Cl)ccc1Cl	47*	i	47*	i	i	1.3	i	i	i
N#Cc1nc(Cc2cccc3ccccc23)oc1N1CCOCC1	-12	i	i	i	i	1.2	x	x	x
CCOc1cc(Cl)c(S(=O)(=O)NCc2cccnc2)cc1Cl	0	i	i	i	i	-0.2	x	x	x
C(=N/Nc1nc(-c2ccccc2)cc(-c2ccccc2)n1)/c1cccnc1	-11	i	i	i	i	0.69	i	i	i
CCCNc1nc2nc3ccccn3c(=O)c2cc1C(=O)NCCN1CCOCC1	-6	i	i	i	i	0.51	x	x	x
CCC(C)NC(=O)CN(C1CCCCC1)S(=O)(=O)c1ccc(F)cc1 (centres undefined)	-7	i	i	i	i	0.34	x	x	x
SMILES	hERG rescue	KCNQ1 inh	KCNQ1 pot	KCNK9 block	KCNK3 inh	Kir21 block	KCNK9 block conf	Kir2-1 spec	HEK293 Tl ctr
O=C(c1nc[nH]c1C(=O)N1CCN(c2ccccc2)CC1)N1CCN(c2ccccc2)CC1	x	x	x	x	i	x	x	x	x
CC(C)C(NS(=O)(=O)c1cccc2nsnc12)C(=O)N1CCCCC1 (centres undefined)	-13	i	i	i	i	-0.57	x	x	x
Cc1cc2[nH]c3c4ccccc4nc(C)c3c2cc1C	x	x	x	x	i	x	x	x	x
CCN1CC2=C(OC(N)=C(C#N)C2c2cccs2)/C(=C/c2cccs2)C1 (centres undefined)	-15	i	i	-8.9*	i	1.2	35%*	i	31%*
CCN(C(=O)c1cc2c(=O)[nH]c3ccc(C)cc3c2s1)c1ccccc1C	-16	i	i	i	i	-0.02	x	x	x
C[C@@H](NC(=O)[C@@H]1Cc2ccccc2CN1C(=O)OC(C)(C)C)C(=O)NC1CCCCC1	-7	i	i	i	i	0.86	x	x	x
CN(C)CCCn1c(N)c(S(=O)(=O)c2ccccc2)c2nc3ccccc3nc21	-17	i	i	i	i	0.35	x	x	x
O=[N+]([O-])c1cc2c(cc1/C=N/Nc1nc(N3CCCC3)nc(N3CCCC3)n1)OCO2	-4	i	i	i	i	0.37	i	i	i
O=C(NCCS(=O)(=O)c1ccc(Br)cc1)c1ccccc1	-2	i	i	i	i	-1.6	x	x	x
O=C(COc1ccc(Cl)cc1)OCC(=O)N1CCOCC1	x	x	x	x	i	x	x	x	x
COc1ccc(CC(=O)Nc2nc(-c3ccc(F)c(F)c3)cs2)cc1	-8	i	i	i	i	-0.12	x	x	x
